Source: paper PMC3800034 (Journal of medicinal chemistry, 2013)
Entries after “also recorded” stand apart in the source; their conditions may differ.

How the values were obtained:
OXE receptor [1] = settings: cited from earlier work
neutrophil migration = settings: cited from earlier work
OXE receptor [2] = molecular target: OXE receptor (Homo sapiens, UniProt Q8TDS5); assay type: cell-based
[3] = tested on: response of neutrophils to LTB4; test: LTB4-induced calcium mobilization in human neutrophils; assay type: cell-based; settings: compound 10 µM, LTB4 10 nM
Method in brief: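 Neutrophils from whole blood of healthy human donors, suspended in phosphate-buffered saline, loaded with indo-1, and moved to a cuvette with CaCl₂ (1.8 mM) and MgCl₂ (1 mM) 5 min before the run. Fluorescence was read at 37 °C in a spectrofluorimeter. After a stable baseline, vehicle or test compound was added, then LTB4 (10 nM) 2 min later. Digitonin followed to give maximal response.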

Sequence of OXE receptor (Homo sapiens, UniProt Q8TDS5) (Q8TDS5 whole entry): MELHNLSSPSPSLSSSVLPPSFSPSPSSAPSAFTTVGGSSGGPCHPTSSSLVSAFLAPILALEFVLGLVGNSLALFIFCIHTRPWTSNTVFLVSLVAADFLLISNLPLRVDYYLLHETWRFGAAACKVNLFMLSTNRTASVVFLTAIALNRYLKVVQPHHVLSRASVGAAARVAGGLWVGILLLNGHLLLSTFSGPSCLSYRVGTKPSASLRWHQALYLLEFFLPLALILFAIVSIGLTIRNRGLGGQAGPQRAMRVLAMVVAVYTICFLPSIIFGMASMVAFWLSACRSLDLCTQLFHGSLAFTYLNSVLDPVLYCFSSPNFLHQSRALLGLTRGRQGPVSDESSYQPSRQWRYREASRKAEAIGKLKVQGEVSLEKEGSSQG

CCCCC/C=C\C[C@H](O)/C=C/C=C\C=C\C(=O)CCCC(=O)O [5-oxo-12S-HETE 6, 5-oxo-12S-HETE]
effect on intracellular Ca++ levels in neutrophils (OXE receptor [1]; compound alone): virtually no effect | block of 5-oxo-ETE-induced Ca++ mobilization (OXE receptor [1]; neutrophils): low µmolar range | effect on 5-oxo-ETE-induced neutrophil migration (neutrophil migration): inhibited

O=C(O)CCCC(=O)n1ccc2ccccc21 [Compound 10, 5-(1H-indol-1-yl)-5-oxopentanoic acid]
mobilization of intracellular calcium by the compound alone (agonist activity) (OXE receptor [2]; compound 30 µM added to neutrophils): neither mobilized intracellular calcium | effect on the response to 5-oxo-ETE (antagonist activity) (OXE receptor [2]; compound 30 µM, 5-oxo-ETE 10 nM added 2 min later): nor altered the response to 5-oxo-ETE; also recorded: does not affect calcium mobilization

CCCCCCc1cc2ccccc2n1C(=O)CCCC(=O)O [Compound 26, 5-(2-Hexyl-1H-indol-1-yl)-5-oxo-valeric acid]
inhibition of the effect of 5-oxo-ETE (OXE receptor [2]; compound 1 µM, 5-oxo-ETE 10 nM): substantially inhibited | inhibition of the response to 5-oxo-ETE (OXE receptor [2]; compound 10 µM, 5-oxo-ETE 10 nM): completely inhibiting | effect on the response of neutrophils to LTB4 [3]: virtually no effect

CCCCCCc1cc2ccc(Cl)cc2n1C(=O)CCCC(=O)O [Compound 39, 5-(6-Chloro-2-hexyl-1H-indol-1-yl)-5-oxo-valeric acid]
IC50 (OXE receptor [2]): 400 ± 30 nM | increase in potency compared with non-chlorinated compound 26 (OXE receptor [2]; 5-oxo-ETE-induced calcium mobilization, IC50 ratio): about 4 fold
